Laboratory results reported in ChEMBL document CHEMBL1132299, “Phosphinic pseudo-tripeptides as potent inhibitors of matrix metalloproteinases: a structure-activity study” (J Med Chem, 1999).
pKi: −log10 of the molar value.

How the values were obtained:
[1] = target: Matrix metalloproteinase-14 (Homo sapiens, UniProt P50281); test: Binding affinity against matrix metalloprotease-14 MTI-MMP.
Summary of the method: (§1)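 Catalytic domains of human MMP-14 and MMP-7 were expressed in E. coli BL21 DE3 pLysS. Buffer 50 mM Tris/HCl pH 6.8, 10 mM CaCl2, 25 °C; 0.2–5 nM enzyme; 6 µM Mca-Pro-Leu-Gly-Leu-Dpa-Ala-Arg-NH2 read by fluorescence (ex 340, em 400 nm) for 30 min. Km: MMP-14 21, MMP-7 67 µM. Five inhibitor concentrations in triplicate; Ki by Horovitz–Levitski method.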

Matrilysin = target: T1, Matrilysin (Homo sapiens, UniProt P09237); test: Inhibition of Matrix metalloprotease-7 Matrilysin; summary of the method: as §1
T1 sequence (P09237 whole entry): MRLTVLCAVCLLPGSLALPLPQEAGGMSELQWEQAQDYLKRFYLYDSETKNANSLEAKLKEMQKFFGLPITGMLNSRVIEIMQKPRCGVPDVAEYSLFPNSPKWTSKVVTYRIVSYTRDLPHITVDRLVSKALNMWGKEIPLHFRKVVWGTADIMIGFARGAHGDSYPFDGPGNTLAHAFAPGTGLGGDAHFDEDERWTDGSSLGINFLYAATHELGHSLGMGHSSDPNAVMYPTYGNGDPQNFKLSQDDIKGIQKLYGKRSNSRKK

Interstitial collagenase = target: T2, Interstitial collagenase (Homo sapiens, UniProt P03956); test: Inhibition of matrix metalloprotease-1
T2 sequence (P03956 whole entry): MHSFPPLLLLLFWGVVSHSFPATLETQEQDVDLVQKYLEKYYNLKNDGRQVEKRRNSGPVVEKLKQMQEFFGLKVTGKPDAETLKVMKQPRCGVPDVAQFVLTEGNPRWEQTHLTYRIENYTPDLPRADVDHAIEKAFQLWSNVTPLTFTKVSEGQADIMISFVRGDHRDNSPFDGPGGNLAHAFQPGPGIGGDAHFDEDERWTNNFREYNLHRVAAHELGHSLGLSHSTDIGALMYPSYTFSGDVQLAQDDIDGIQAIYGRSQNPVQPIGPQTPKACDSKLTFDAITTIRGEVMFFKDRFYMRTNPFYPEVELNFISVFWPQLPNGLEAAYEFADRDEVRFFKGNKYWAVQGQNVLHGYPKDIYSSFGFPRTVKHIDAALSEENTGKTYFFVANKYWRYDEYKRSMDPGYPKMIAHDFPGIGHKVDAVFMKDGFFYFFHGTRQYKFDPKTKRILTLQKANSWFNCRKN
Summary of the method: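 Human full-length pro-MMP-1 was expressed in NSO myeloma cells and activated just before use with trypsin (10 µg/mL, 25 min, 25 °C), then BPTI (100 µg/mL). Assay: 50 mM Tris/HCl pH 6.8, 10 mM CaCl2, 25 °C, 0.2–5 nM enzyme, 6 µM Mca-Pro-Leu-Gly-Leu-Dpa-Ala-Arg-NH2, fluorescence 340/400 nm over 30 min. Km 100 µM. Triplicate inhibition at five concentrations (20–80% range) gave Ki by the Horovitz–Levitski method.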

Neutrophil collagenase = Neutrophil collagenase (Homo sapiens, UniProt P22894); test: Inhibition of matrix metalloprotease-8
Summary of the method: (§2)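 Full-length human pro-MMP-2, -9 and -8 were expressed in NSO myeloma cells and activated with 4-aminophenylmercuric acetate just before use. Run at 25 °C in 50 mM Tris/HCl pH 6.8, 10 mM CaCl2, with 0.2–5 nM enzyme and 6 µM Mca-Pro-Leu-Gly-Leu-Dpa-Ala-Arg-NH2; fluorescence 340/400 nm, 30 min. Km: MMP-2 49, MMP-9 14, MMP-8 61 µM. Triplicate, five inhibitor levels; Ki by Horovitz–Levitski.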

[2] = target: 72 kDa type IV collagenase (Homo sapiens, UniProt P08253); test: Binding affinity against matrix metalloprotease-2 (gelatinase-A).; summary of the method: as §2
Stromelysin-3 = target: T3, Stromelysin-3 (Mus musculus, UniProt Q02853); test: Binding affinity against matrix metalloprotease-11.
T3 sequence (Q02853 whole entry): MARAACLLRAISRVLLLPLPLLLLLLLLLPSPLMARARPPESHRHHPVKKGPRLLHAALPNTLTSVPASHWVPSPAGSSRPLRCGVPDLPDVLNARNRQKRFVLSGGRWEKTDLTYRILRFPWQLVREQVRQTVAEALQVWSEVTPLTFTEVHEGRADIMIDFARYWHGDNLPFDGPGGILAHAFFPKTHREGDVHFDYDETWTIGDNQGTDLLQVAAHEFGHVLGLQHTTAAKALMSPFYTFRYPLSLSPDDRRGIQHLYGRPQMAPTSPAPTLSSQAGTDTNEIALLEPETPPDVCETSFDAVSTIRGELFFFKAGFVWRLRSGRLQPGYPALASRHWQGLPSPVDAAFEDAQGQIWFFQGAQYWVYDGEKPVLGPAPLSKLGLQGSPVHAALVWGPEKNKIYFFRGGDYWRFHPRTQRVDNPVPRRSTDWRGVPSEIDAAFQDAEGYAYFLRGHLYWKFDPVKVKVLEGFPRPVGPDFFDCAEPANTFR
Summary of the method: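 Mouse MMP-11 catalytic domain from E. coli BL21 DE3 pLysS, assayed in stirred quartz cuvettes in 50 mM Tris/HCl pH 6.8, 10 mM CaCl2 at 25 °C. Substrate was Mca-Pro-Leu-Ala-Cys(OMeBn)-Trp-Ala-Arg-Dpa-NH2 (Km 0.2 µM), with fluorescence read-out. Percent inhibition was measured in triplicate at five concentrations (20–80% range), and Ki was derived by the Horovitz–Levitski method.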

[3] = target: Matrix metalloproteinase-9 (Homo sapiens, UniProt P14780); test: Binding affinity against matrix metalloprotease-9 (gelatinase-B).; summary of the method: as §2
Chain of Matrix metalloproteinase-9 (P14780 whole entry): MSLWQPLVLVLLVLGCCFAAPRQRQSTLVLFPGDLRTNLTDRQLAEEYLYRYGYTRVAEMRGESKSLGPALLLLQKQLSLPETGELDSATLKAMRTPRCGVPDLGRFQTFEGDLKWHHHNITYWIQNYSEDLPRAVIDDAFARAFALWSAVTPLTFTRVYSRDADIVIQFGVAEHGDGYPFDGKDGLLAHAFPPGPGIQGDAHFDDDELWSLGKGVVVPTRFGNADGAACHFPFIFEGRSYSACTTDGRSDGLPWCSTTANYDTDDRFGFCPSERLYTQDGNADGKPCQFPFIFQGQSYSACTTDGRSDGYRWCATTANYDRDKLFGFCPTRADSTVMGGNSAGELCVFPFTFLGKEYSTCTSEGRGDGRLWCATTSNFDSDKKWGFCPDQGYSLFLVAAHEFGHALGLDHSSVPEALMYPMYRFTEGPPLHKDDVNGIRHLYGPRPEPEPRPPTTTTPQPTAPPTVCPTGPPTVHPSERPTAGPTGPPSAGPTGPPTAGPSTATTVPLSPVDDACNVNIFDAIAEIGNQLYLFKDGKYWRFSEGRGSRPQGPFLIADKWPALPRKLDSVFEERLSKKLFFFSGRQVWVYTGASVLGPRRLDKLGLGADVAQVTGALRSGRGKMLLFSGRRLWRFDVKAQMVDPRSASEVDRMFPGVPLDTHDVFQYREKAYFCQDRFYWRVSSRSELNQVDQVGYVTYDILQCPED

Chain of 72 kDa type IV collagenase (P08253 whole entry): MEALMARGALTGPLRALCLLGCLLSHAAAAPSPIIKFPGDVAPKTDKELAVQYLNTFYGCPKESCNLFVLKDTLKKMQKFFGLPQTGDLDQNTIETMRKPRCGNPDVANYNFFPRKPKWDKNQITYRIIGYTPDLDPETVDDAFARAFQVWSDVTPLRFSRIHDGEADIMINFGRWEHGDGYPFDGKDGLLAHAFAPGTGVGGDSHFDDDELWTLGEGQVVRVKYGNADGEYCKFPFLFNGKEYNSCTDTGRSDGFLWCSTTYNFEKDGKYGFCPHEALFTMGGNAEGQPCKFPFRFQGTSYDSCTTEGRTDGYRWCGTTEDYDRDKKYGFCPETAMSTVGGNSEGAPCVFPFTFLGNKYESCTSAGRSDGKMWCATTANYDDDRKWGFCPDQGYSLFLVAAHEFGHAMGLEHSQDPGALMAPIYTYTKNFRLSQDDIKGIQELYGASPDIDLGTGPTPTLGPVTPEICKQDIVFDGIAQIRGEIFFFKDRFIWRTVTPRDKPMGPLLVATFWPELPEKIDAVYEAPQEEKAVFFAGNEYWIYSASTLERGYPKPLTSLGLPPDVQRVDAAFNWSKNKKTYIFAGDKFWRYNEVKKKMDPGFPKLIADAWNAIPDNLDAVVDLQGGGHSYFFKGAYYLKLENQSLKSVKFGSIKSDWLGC
Chain of Neutrophil collagenase (P22894 whole entry): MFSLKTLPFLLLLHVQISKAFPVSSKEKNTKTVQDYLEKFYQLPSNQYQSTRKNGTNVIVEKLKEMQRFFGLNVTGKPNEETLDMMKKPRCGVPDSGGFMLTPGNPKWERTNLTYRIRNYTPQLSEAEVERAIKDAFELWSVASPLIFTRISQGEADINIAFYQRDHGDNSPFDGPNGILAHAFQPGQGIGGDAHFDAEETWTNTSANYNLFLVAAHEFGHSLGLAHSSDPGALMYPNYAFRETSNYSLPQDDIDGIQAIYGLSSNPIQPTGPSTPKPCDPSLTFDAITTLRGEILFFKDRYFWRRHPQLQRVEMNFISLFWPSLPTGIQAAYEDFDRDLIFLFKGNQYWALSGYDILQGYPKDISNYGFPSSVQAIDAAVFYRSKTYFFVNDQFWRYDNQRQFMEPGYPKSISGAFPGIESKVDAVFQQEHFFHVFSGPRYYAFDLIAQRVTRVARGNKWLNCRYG

NC(=O)C(Cc1c[nH]c2ccccc12)NC(=O)C(CCCc1ccccc1)CP(=O)(O)C(Cc1ccccc1)NC(=O)c1ccc2ccccc2n1 (configuration not stated)
pKi [1]: 7.22 | pKi (Matrilysin): 6.43 | pKi (Interstitial collagenase): 6.47 | pKi (Neutrophil collagenase): 8.30 | pKi [2]: 7.72 | pKi (Stromelysin-3): 8.38 | pKi [3]: 7.89
